# This is a sample that favours compounds with a hit; in the whole collection about 2.8% have one here.
# NPY-Y2 PAM-ag: potentiators or agonists of human neuropeptide Y receptor Y2; hit rate 0.45% among 220,000; activation, % at 3.6 µM; cells expressing NPY-Y2, potentiator/agonist read-out; in the data active means activation above about 27%;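 further: cells stimulated with NPY near EC25 plus isoproterenol at EC100; 0% = vehicle plus submaximal agonist and 100% = vehicle plus saturating agonist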
# NPY1 pot ag: potentiators or agonists of human neuropeptide Y receptor Y1. NPY-Y1 expressing cells, potentiator/agonist activation. P25929. activation, % at 3.6 µM. hit rate 0.37% among 220,000. AID 1304; in the data active means activation above about 33%, passing the limit was not always enough;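 further: cells stimulated with NPY at EC10 then isoproterenol at EC100; 0% = low agonist plus stimulus and 100% = saturating agonist plus stimulus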
# Target sequence (P25929 whole entry, looked up): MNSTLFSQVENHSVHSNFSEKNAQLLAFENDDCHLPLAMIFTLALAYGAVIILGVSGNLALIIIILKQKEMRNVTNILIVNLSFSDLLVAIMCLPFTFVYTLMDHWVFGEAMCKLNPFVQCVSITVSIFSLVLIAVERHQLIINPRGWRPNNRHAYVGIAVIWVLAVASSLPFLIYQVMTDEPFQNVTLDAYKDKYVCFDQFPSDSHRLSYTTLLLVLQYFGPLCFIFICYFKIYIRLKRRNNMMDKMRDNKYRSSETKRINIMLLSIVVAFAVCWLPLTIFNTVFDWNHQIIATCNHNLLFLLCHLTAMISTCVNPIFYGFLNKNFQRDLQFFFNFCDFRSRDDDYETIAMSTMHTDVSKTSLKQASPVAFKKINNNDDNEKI
# PGE2 EP2 inh: blocks the human prostaglandin E2 receptor EP2; C6 glioma cells expressing human EP2, cAMP TR-FRET; cells stimulated with saturating PGE2; inhibition, % at 25 µM; hit rate 0.52% among 260,000; AID 1422;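 active means percent inhibition above 40 after rounding to a whole number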;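 further: rat C6 glioma host cells with rolipram phosphodiesterase inhibitor present; the protocol text gives 20 µM as final concentration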
# NPY-Y1 antag: blocks the human neuropeptide Y Y1 receptor; P25929; HEK293-CNG Y1 cells, membrane potential fluorescence; NPY at EC95, then isoproterenol; inhibition, % at 3.6 µM; hit rate 1% among 200,000; AID 1040;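 active means inhibition above the campaign mean inhibition of all tested compounds plus 3 SD, cut at about 20% in these data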;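 further: 0% = DMSO wells given NPY plus isoproterenol and 100% = isoproterenol alone without NPY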
#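 Material: HEK293 Y1/CNG channel cell line; also added: NPY (25 nM), isoproterenol (1 µM), Ro 20-1724 (25 µM); doses: one concentration, 3.6 µM, in 0.4% DMSO; schedule: compound incubation 1 h at room temperature, readout 45 min post-stimulation; technique: membrane potential fluorescence; measure: fluorescence ratio normalized to % inhibition between controls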
# NPY-Y2 antag: antagonists of human neuropeptide Y receptor Y2; P49146; inhibition, % at 2.7 µM; hit rate 0.99% among 140,000; NPY-Y2 expressing cells, antagonist mode;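 further: 0% = vehicle with agonist challenge and 100% = reference antagonist with challenge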
# EP2 mod: EP2 receptor (human) modulation. P43116. EP2-expressing cells, cAMP HTRF FRET, PGE2 co-stimulation. induction, % at 25 µM. hit rate 0.83% among 260,000;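 active means compounds whose cAMP rise, as percent of the full-agonist control response, exceeds 60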;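 further: rat C6 glioma line stably carrying human EP2 under a CMV promoter; the protocol text gives 20 µM as final concentration; 100% = response of wells given 1 µM PGE2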
# NPY-Y1 ant conf: human NPY-Y1 antagonism, confirmation | shares compounds with NPY-Y1 antag | HEK293-CNG NPY-Y1, membrane potential fluorescence, cAMP; NPY challenge against isoproterenol-raised cAMP | inhibition, % at 3.6 µM | hit rate 21% among 1,200 | AID 1254; in the data active means inhibition above about 20%;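 further: 0% = vehicle with agonist plus stimulus and 100% = stimulus alone without agonist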
# NPY-Y2 antag ct: human NPY-Y2 antagonism in NPY-Y1 counter-screen; hit rate 28% among 1,200; AID 1255; shares compounds with NPY-Y1 antag; inhibition, % at 3.6 µM; HEK293 NPY-Y2 CNG membrane potential fluorescence; cells given NPY, then isoproterenol;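 further: 0% = DMSO with agonist challenge and 100% = reference antagonist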
# Numbers without * were called inactive; / = not tested or not shown. Unless noted, no stated cut-off is given here; in the data, active means inhibition above about 17%; inactive means the rest.
SMILES,NPY-Y2 PAM-ag,NPY1 pot ag,PGE2 EP2 inh,NPY-Y1 antag,NPY-Y2 antag,EP2 mod,NPY-Y1 ant conf,NPY-Y2 antag ct
Cc1cccc(C2c3[nH]c4ccccc4c3CCN2Cc2cccn2-c2ncccn2)c1 (configuration not stated),-4,-23,4,32*,/,26,14,14
C=CCNC(=O)c1c(NC(=O)c2ccccc2C)sc2c1CCCC2,/,/,9,/,/,21,/,/
Cc1nn(Cc2ccc(F)cc2)c(C)c1NC(=O)c1cnn2c1NC(c1cccs1)CC2C(F)(F)F (configuration not stated),24,30,13,-6,-4,-7,/,/
CCOc1ncccc1C(=O)N1CCN(c2cccc(C)c2C)CC1,-22,-18,7,24*,/,-12,9,10
Cc1ccc(C(O)(c2ccccc2)c2ccccc2C(C)N(C)C)c(C)c1 (configuration not stated),-36,4,10,25*,16,-7,21*,32*
COc1cccc(/C(O)=C2/C(=O)C(=O)NC2c2ccc(OC)c(OC)c2)c1 (configuration not stated),/,/,9,/,/,-8,/,/
COc1ccc(Br)cc1CNC(=O)CCc1nc(-c2ccc(C)cc2)no1,-16,0,10,21*,14,16,7,8
CC(C)/C=N/Nc1nc2c(c(=O)n(C)c(=O)n2C)n1C,4,20,5,/,/,-7,/,/
CCOC(=O)C1(Cc2ccccc2)CCN(Cc2cccn2-c2nccs2)CC1,-10,-33,4,29*,/,22,12,22*
S=C(c1ccc(C(=S)N2CCOCC2)cc1)N1CCOCC1,/,/,12,/,/,-34,/,/
COc1cc2cc(C(c3nnnn3C3CCCC3)N3CCc4ccccc43)c(=O)[nH]c2cc1OC (configuration not stated),3,21,/,4,3,19,/,/
CCN(CC)c1ncnc2scc(C3COc4ccccc4O3)c12 (configuration not stated),-16,-36,12,38*,15,64*,16,8
COc1ccc(CN(CC2CCCO2)C(=O)c2cc3ccccc3oc2=O)cc1 (configuration not stated),5,3,2,37*,/,-5,0,1
Cn1cc(C(=O)N/N=C/C2=C(N3CCOCC3)C(=C\c3ccccc3)/CC2)ccc1=O,-5,6,4,-2,0,4,/,/
CN1CCN(c2nc(-c3cccnc3)nc3scc(-c4ccccc4)c23)CC1,-23,-38,10,28*,/,-3,7,13
COc1ccc(-n2c(-c3ccc(Cl)cc3)c[n+]3c2CCc2ccccc2-3)cc1,-6,-8,1,23*,/,-58,24*,11
COCCN(C(=O)C1CC1)c1nc(-c2ccc(OC)cc2)cs1,/,/,8,/,/,51,/,/
COc1ccc2nc(C)cc(SCC(=O)N/N=C/c3ccc(O)c(O)c3)c2c1,4,0,6,-3,/,-80,/,/
Fc1ccc(C(c2nnnn2C2CCCC2)N2CCc3ccccc32)cc1 (configuration not stated),15,-15,5,9,15,49,/,/
COc1ccc(-c2nnn(CC(=O)N3c4ccccc4CCc4ccccc43)n2)cc1,/,/,9,/,/,-55,/,/
CSc1nsc(SCC(=O)N2CCN(c3ccccc3)CC2)n1,-35,-45,10,29*,14,-8,12,7
COCc1ccc(C(=O)N2CCC(C(=O)c3nc4ccccc4s3)CC2)o1,/,/,/,/,/,-56,/,/
CN(C)c1cc(NC(=O)CNC(C)(C)CC(C)(C)C)c2ccccc2n1,-24,-46,4,28*,/,24,23*,42*
Cn1c2c(c(=O)n(C)c1=O)C(C(F)(F)F)(C(F)(F)F)N=C(CCC1CCCCC1)N2,-9,-35,10,22*,10,-11,18,40*
CCCCN(C)C(=O)Cc1c(OC)ccc2cc(Br)ccc12,6,-16,13,21*,14,-10,16,8
SMILES,NPY-Y2 PAM-ag,NPY1 pot ag,PGE2 EP2 inh,NPY-Y1 antag,NPY-Y2 antag,EP2 mod,NPY-Y1 ant conf,NPY-Y2 antag ct
CC(C)C(=O)N1CCN(c2ccccc2NC(=O)c2ccc(C#N)cc2F)CC1,-14,-15,5,42*,/,26,19,12
CCOc1ccc(C(C)=O)cc1CSc1nnc(-c2cccs2)n1CC1CCCO1 (configuration not stated),-29,-21,13,27*,5,7,6,5
CN(CC(O)COc1ccccc1F)C1CCCCC1 (configuration not stated),-3,-13,6,4,/,-11,/,/
CCOc1ccccc1NC(=O)Cn1nc(-c2ccco2)cc(N)c1=O,/,/,12,/,/,14,/,/
C=Cn1cc(CN(Cc2ccc(OC)cc2OC)CC2CCCO2)c(C)n1 (configuration not stated),/,/,6,/,/,14,/,/
O/N=C/c1ccc2cccc(O)c2n1,-5,22,6,/,/,-5,/,/
CCN(CC)C(=O)c1cc2c(=O)n3ccccc3nc2s1,-13,7,8,-1,3,16,/,/
CCc1ccc(N2CC34C=CC(O3)C(C(=O)O)C4C2=O)cc1 (configuration not stated),/,/,12,/,/,-7,/,/
O=C(Cc1ccc(-c2ccccc2)cc1)N1CCC(O)(c2ccccn2)CC1,/,/,7,/,/,-77,/,/
Cc1ccccc1Oc1cc(NC(=O)Cn2cnc([N+](=O)[O-])c2)cc([N+](=O)[O-])c1,16,32,11,25*,/,25,-5,-5
CC1=NOC(=O)/C1=C\c1ccc(-c2ccc(Br)cc2C(=O)O)o1,-12,-4,6,2,/,7,/,/
COCCNC(=O)CN1CCC(N2CCCCC2)CC1,/,/,15,/,/,-9,/,/
CCc1nn(CC(=O)NCc2ccc(OC)cc2)c(=O)c2cc3occc3n12,/,/,3,/,/,-45,/,/
Cc1cccc2cc(CN(Cc3cccnc3)C(=S)NCc3ccccc3)c(=O)[nH]c12,/,/,13,/,/,-49,/,/
Cn1c(SCC#N)nnc1-c1ccc(Br)cc1,/,/,1,/,/,-13,/,/
Cc1ccccc1-c1nnn(CC(=O)NCc2ccc3c(c2)OCO3)n1,-10,-43,6,22*,14,1,8,9
CCOC(=O)c1c(NC(C)=O)sc2c(OCC(O)CNC(C)(C)C)c(Br)ccc12 (configuration not stated),-108,-198,20,122*,/,-74,98*,115*
O=C(COc1ccccc1Cl)c1ccc2c(c1)CCCC2,-20,-52,/,21*,5,27,11,9
COc1cc(OC)c(NC2c3ccccc3C(=O)N2c2cc(C)ccn2)cc1Cl (configuration not stated),11,8,11,1,0,19,/,/

# Screening data from PubChem.
